Measured values reported in article PMC6013806 (Chemical Science, 2016).
One block for each molecule: values may come before it.

Assays:
[1] = system: MMP-2 in rat renal myofibroblasts; test: MMP-2 levels by gelatin zymography, rat renal myofibroblasts; format: cell-based
How it was run: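 Rat renal myofibroblasts were isolated from injured kidneys 3 days after unilateral ureteric obstruction. They were exposed to test compound at 16.8 nM (≃100 ng mL−1) for 72 h, with or without an RXFP1 antagonist (relaxin B-chain Arg13/Arg17→Lys); H2 relaxin was run at equivalent concentration. MMP-2 in media diluted 1:5–1:10 was read by gelatin zymography and densitometry. Three experiments were run in duplicate.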

[2] = molecular target: T1, human RXFP1 (Homo sapiens, UniProt Q9HBX9); test: Competition binding with europium-labelled H2 relaxin in HEK-RXFP1 cells; settings: HEK-293T cells stably expressing RXFP1; compared with B7-33
T1 sequence (Q9HBX9 1-757): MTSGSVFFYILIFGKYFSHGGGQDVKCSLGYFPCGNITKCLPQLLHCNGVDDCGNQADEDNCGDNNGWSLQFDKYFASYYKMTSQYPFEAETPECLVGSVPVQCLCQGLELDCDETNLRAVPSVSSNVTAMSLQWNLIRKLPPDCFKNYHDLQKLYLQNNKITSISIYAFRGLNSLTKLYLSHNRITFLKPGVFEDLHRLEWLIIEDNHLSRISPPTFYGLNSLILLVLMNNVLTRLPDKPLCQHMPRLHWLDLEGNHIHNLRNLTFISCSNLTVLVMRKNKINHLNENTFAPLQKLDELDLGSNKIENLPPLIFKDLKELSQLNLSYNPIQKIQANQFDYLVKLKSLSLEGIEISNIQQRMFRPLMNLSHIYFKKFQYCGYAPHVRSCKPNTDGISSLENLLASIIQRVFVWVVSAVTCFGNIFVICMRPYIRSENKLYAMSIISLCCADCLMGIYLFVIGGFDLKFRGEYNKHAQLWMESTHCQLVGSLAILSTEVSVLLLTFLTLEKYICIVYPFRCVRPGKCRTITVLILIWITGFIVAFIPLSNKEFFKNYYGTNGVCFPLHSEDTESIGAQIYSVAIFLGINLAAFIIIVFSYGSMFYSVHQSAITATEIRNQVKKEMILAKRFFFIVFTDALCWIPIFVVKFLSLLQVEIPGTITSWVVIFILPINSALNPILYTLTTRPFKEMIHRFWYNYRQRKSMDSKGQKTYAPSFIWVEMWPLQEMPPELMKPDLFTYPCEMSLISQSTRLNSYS
How it was run: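 Whole-cell competition binding on HEK-293T cells stably transfected with RXFP1. Cells were grown in RPMI 1640 with 10% FCS, penicillin, streptomycin and 2 mM L-glutamine, then plated on poly-L-lysine-coated wells. Eu3+-labelled H2 relaxin was competed by increasing concentrations of unlabelled test peptide. % specific binding was measured in triplicate wells, repeated ≥3 times; one-site fit gave pIC50.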

[3] = molecular target: T1, human RXFP1; test: cAMP reporter gene assay, HEK-293T cells expressing human RXFP1; format: cell-based; settings: HEK-293T cells stably expressing RXFP1
How it was run: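 HEK-293T cells expressing human RXFP1 were co-transfected with a pCRE β-galactosidase cAMP reporter plasmid and plated. After 24 h they were incubated with increasing concentrations of test peptide in parallel with H2 relaxin. Points were run in triplicate, with ≥3 independent experiments; pEC50 values were derived.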

[4] = cited from earlier work
[5] = cited from earlier work; remark: listed apart in the source
[6] = molecular target: Relaxin Family Peptide Receptor 1 (RXFP1), human, stably expressed in HEK-293T cells (human) (UniProt Q9HBX9); test: competition binding with Eu3+-labelled H2 relaxin on whole cells

Molecule: Cc1cc(Cn2cnc3c2C[C@@H](C(=O)O)N(C(=O)C(c2ccccc2)c2ccccc2)C3)ccc1N(C)C [PD123319]
effect of antagonist alone on basal MMP-2 expression ([1]; antagonist alone): neither the RXFP1 nor AT2 receptor antagonists alone affected basal MMP-2 expression | effect of antagonist on MMP-promoting effects of B7-33 ([1]; rat renal myofibroblasts treated with B7-33): completely blocked

binding affinity at HEK-RXFP1 (in words) [2]: no change | cAMP activity at HEK-RXFP1 (in words) [3]: no change
Molecule: AcB7-33: Acetylated B7-33 (Ac-VIKLCGRELVRAQIAICGMSTWSKRSL-NH2; cysteine pairing not given here; UniProt P04090 31-57, looked up, fragment)

Molecule: B1-29: native H2 relaxin B-chain with 29 residues
solubility in water [4]: insoluble in water | functional activity [5]: functionally inactive

pKi [6]: 5.54
Molecule: B7-33 (H2 relaxin B-chain-only analogue) (peptide)

pKi [6]: 8.96
Molecule: Human gene-2 relaxin (ligand)
